# Screening data: PubChem, The Scripps Research Institute Molecular Screening Center
# LEDGF integ inh: blocks HIV-1 LEDGF/p75-dependent DNA integration; inhibition, % at 3.7 µM; 0.64% of 370,000 active; TR-FRET IN-LEDGF/p75 DNA integration, Eu/Cy5; AID 743269;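 active = inhibition above the screen-wide mean plus 3 SD, cut at about 13% in these data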;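 also: signal is the Cy5 over europium emission ratio at 671 and 618 nm; 0% = plate median of compound wells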
# MBD2 DNA inh: MBD2-methylated oligo binding inhibition; 0.31% of 370,000 active; AID 686964; inhibition, % at 4.4 µM; Q9UBB5; TR-FRET, MBD2 binding to methylated oligonucleotide; in the data active = inhibition above about 13%
# SIAE primary: blocks human sialic acid acetylesterase; AID 1053197; inhibition, % at 9.66 µM; Q9HAT2; 0.69% of 370,000 active; SIAE FP-Rh probe binding, fluorescence polarization;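 active = inhibition above a cutoff: mean of compounds within the control limits plus 3 SD of those, cut at about 17% in these data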;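 also: 0% = plate median of compound wells and 100% = probe without SIAE protein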
# Target sequence (Q9HAT2 whole entry, looked up): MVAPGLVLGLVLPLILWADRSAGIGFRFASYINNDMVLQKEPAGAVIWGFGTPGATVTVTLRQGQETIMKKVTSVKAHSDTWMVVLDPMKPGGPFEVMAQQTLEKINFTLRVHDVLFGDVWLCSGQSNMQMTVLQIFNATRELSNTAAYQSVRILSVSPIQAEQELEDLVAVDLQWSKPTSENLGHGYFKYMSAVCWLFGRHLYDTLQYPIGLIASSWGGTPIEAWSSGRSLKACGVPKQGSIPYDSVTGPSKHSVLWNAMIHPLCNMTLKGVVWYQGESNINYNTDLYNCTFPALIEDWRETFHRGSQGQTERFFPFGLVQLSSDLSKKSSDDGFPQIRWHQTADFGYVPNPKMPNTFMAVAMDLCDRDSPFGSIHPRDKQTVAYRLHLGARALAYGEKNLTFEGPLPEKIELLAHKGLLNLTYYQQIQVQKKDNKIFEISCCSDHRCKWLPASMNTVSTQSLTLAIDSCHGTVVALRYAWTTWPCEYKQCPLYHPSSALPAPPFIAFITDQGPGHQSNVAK
# UHRF1 binding: human UHRF1 methylated DNA binding inhibitors. Q96T88. inhibition, % at 4.4 µM. UHRF1 binding to methylated oligo, TR-FRET. AID 687016. 0.75% of 370,000 active; in the data active = inhibition above about 21%;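 also: UHRF1 SRA domain binding a hemimethylated CpG hairpin DNA probe; 0% = median of test compound wells and 100% = reference inhibitor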
# PRMT1 FP inh: inhibitors of human PRMT1 | recombinant PRMT1, activity-based probe fluorescence polarization | AID 652257 | inhibition, % at 2.79 µM | 1.3% of 370,000 active;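 active = inhibition above about 21% made by adding two undisclosed values, limit read from the data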
# TDP2 inh: blocks human TDP2 phosphodiesterase activity. O95551. recombinant TDP2, T5PNP hydrolysis, p-nitrophenol absorbance 415 nm. inhibition, % at 12.8 µM. 0.34% of 370,000 active;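 active = inhibition above the mean of all tested compounds plus 3 SD, set per campaign, cut at about 25% in these data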;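 also: 0% = DMSO with enzyme and 100% = buffer with substrate but no TDP2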
#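 Assay system: Recombinant human TDP2 | Quantity: 120 nM TDP2 per well | Incubation: 2 h at 37 °C | Signal: Epi absorbance | Evaluation: Percent inhibition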
# IN multimer act: HIV-1 integrase multimerization activation, counter-screen; shares compounds with LEDGF integ inh; TR-FRET HIV-1 integrase multimerization, biochemical; activation, % at 7.7 µM; 17% of 2,000 active; in the data active = activation above about 8.9%
# TRFRET interf: counter-screen for LEDGF/p75 integration inhibitors: TR-FRET optical interference; inhibition, % at 7.7 µM; AID 1053135; TR-FRET optical interference counterscreen, HIV-1 IN multimerization; 2,000 tested, under 10 active; shares compounds with LEDGF integ inh;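 active = inhibition above the mean over all tested compounds plus 3 SD, which no compound reached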;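 also: 0% = integrase with antibodies and DMSO and 100% = antibodies without integrase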
# IN-LEDGF confirm: confirmation of HIV-1 LEDGF/p75-dependent integration inhibitors | shares compounds with LEDGF integ inh | TR-FRET LEDGF/p75-dependent HIV-1 integration, biochemical | inhibition, % at 3.7 µM | 36% of 2,000 active | AID 1053136; in the data active = inhibition above about 14%
# Numbers without * were called inactive; x = not tested or not shown. An excerpt weighted towards active compounds, which were near 3.3% of everything screened.
SMILES,LEDGF integ inh,MBD2 DNA inh,SIAE primary,UHRF1 binding,PRMT1 FP inh,TDP2 inh,IN multimer act,TRFRET interf,IN-LEDGF confirm
Cc1ccc(-n2c(SCC(=O)c3ccccc3Br)nnc2-c2ccncc2)cc1,-1.6,5.9,2.2,0.0,6.2,1.3,x,x,x
O=[N+]([O-])c1c(NCCCO)cc(SCc2ccco2)c2nonc12,38.1*,7.2,-1.8,34.5*,64.0*,21.3,4.5,-22.7,1.0
C[C@H]1[C@@H](OC(=O)NCc2ccc(Cl)cc2)CC[C@@]23CCCN2C(=O)CCC[C@@H]13,2.5,5.4,0.0,-1.0,3.1,-1.4,x,x,x
C[C@@H]1O[C@@H](O[C@H]2[C@H](O)[C@@H](O)[C@H](Oc3c(-c4ccc(O)c(O)c4)oc4cc(O)cc(O)c4c3=O)O[C@@H]2CO)[C@H](O)[C@H](O)[C@H]1O,6.9,2.1,-1.7,7.6,10.6,-3.1,x,x,x
O=C(O)C(C(=O)/C=C/c1ccco1)=C1SCCS1,17.5*,-1.8,8.7,19.9,19.5,-5.0,0.9,-4.6,32.5*
CC(=O)Nc1c(Br)cc(N2C(=O)CCC2=O)cc1Br,2.2,3.0,4.1,-1.6,-2.2,8.1,x,x,x
CCN1CCc2c(C#N)c(N3CCOCC3)nc(N3CCOCC3)c2C1,0.6,2.7,-2.2,-0.8,-2.3,-0.5,x,x,x
Nc1c(Br)cc2c(c1Br)C(O)c1ccccc1-2 (stereo not drawn),25.9*,-0.5,1.1,-1.6,-2.6,0.1,5.0,-25.3,-0.5
COc1ccc(-n2ccnc(SCC(=O)NC3CCCC3)c2=O)cc1,2.5,3.5,2.9,-2.4,16.0,-0.6,x,x,x
O=C(Nc1ccc(N2CCOCC2)c2nonc12)C1CCCC1,6.1,-8.4,3.8,-18.4,-2.0,7.1,x,x,x
Cc1[nH]c2ccccc2c1/C=N/NC(=O)c1cccc(F)c1,-6.2,-1.3,0.3,-1.4,1.9,-7.3,x,x,x
COc1ccc(CNc2ccccc2)cc1Br,22.1*,3.2,4.0,0.8,3.2,5.3,-0.4,2.1,2.7
Cc1ccc(Cc2c(-c3ccccc3)nc3c(C)cc(Br)cn23)cc1,-0.8,3.7,-5.5,14.2,4.2,1.5,x,x,x
CCOC(=O)C1=C(C)N(c2ccc(C)cc2)C(=O)/C1=C\c1cccs1,58.3*,0.0,1.9,6.2,-0.1,-12.1,1.7,-8.8,7.1
c1ccc(-c2noc(CN3CCN(C(c4ccccc4)c4ccccc4)CC3)n2)cc1,15.2*,-0.7,-0.2,-0.3,0.0,11.7,0.3,-1.5,-1.0
COc1ccc(N2C(=O)C3C(C2=O)C2C=CC3C23CC3)c(OC)c1 (stereo not drawn),0.9,3.1,0.8,0.0,-1.0,-9.7,x,x,x
CN(C)/C=C/c1oc2ccc(O)cc2c1[N+](=O)[O-],18.3*,-15.8,-2.1,-21.8,13.9,7.4,19.2*,-96.5,7.0
Cc1cc2nc3n(c2cc1C)CC1CC(C(=O)NCc2ccco2)N(C)C31 (stereo not drawn),26.8*,8.2,3.3,45.0*,15.2,13.7,0.0,0.3,-8.1
CC(=O)Nc1cc2c(cc1[N+](=O)[O-])-c1ccccc1C2=NO,14.8*,-8.5,-11.2,-3.7,-2.2,3.7,-0.3,1.3,1.5
O=c1cc(-c2ccc(O)cc2)oc2cc(O)c(C3OC(CO)C(O)C(O)C3O)c(O)c12 (stereo not drawn),20.9*,-5.4,7.8,-5.3,-1.0,5.1,30.0*,-151.0,48.0*
O=C(O)CCCC(=O)Nc1ccc(N2CCCC2)cc1,13.8*,-1.8,-1.0,21.0*,0.7,1.7,12.3*,-61.9,13.2
O=C(CS(=O)(=O)Cc1ccccc1)Nc1ccc(Cl)cn1,87.6*,7.1,5.2,0.0,4.2,15.3,5.4,-19.0,2.0
Cc1ccc(N2CCN(/N=C\c3cccnc3)CC2)cc1,-2.7,-6.1,7.4,-2.3,1.6,4.9,x,x,x
